Test results taken from ChEMBL document CHEMBL2429727, “Syntheses, biological evaluation and SAR of ingenol mebutate analogues for treatment of actinic keratosis and non-melanoma skin cancer” (Bioorg Med Chem Lett, 2013).
The source made the active and inactive calls. The rule behind the calls is not given here.

Assays:
Keratinocyte [1] = experiment: Induction of TNFalpha release in human primary epidermal keratinocytes after 6 hrs; assay type: functional, cell-based
Summary of the method: (§1)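 Human adult log-phase primary epidermal keratinocytes subcultured at 10,000 cells/well. Incubated with titrated compound for 6 h at 37 °C in humidified 95% air/5% CO2. Secreted cytokines quantified on 4-spot cytokine plates. EC50 is the concentration giving 50% of the maximum effect of the ingenol mebutate reference. Emax is maximal response relative to that reference.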

Keratinocyte [2] = experiment: Induction of IL-8 release in human primary epidermal keratinocytes after 6 hrs by HTRF assay relative to ingenol mebutate; assay type: functional
[3] = target: Protein kinase C delta type (Homo sapiens, UniProt Q05655); experiment: Activation of PKCdelta (unknown origin) using phosphatidylserine […]; conditions: read-out: EC50
Chain of Protein kinase C delta type (Q05655 whole entry): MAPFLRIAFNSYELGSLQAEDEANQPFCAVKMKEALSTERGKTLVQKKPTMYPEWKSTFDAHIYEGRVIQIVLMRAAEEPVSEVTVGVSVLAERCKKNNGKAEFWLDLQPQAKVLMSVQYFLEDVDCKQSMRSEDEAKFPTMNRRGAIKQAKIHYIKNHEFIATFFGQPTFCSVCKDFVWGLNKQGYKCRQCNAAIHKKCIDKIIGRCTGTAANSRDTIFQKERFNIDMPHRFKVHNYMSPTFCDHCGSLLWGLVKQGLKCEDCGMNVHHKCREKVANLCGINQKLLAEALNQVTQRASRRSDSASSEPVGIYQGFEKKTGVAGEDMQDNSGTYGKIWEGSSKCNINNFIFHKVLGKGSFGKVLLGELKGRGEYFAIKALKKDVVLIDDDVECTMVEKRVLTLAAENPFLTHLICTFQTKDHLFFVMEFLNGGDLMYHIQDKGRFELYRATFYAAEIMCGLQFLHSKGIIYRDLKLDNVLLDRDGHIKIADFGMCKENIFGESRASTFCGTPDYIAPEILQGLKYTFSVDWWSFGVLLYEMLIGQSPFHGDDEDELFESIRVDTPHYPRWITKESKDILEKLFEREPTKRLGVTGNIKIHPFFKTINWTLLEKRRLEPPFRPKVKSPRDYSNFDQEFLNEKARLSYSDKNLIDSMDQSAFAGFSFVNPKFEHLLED
Summary of the method: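 PKCdelta assayed in vitro by phosphorylation of a PKC peptide substrate, with 0.05 mg/mL phosphatidylserine and no diacylglycerol so stimulation could be seen. Compounds serially diluted at semilogarithmic intervals, twelve points from 10 µM. Reaction started by adding ATP.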

[4] = Induction of oxidative burst in polymorphonuclear leukocytes (unknown origin) isolated from buffy coat after 40 mins by fluorescence assay; assay type: functional, cell-based
Summary of the method: (§2)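 PMN isolated and purified from fresh buffy coats, then incubated 40 min at ambient temperature with titrated compound (top concentration 10 µM) premixed with hydroethidine. Respiratory burst read as fluorescence in relative light units, emission 579 nm, excitation 485 nm. EC50 and Emax are expressed relative to the maximum effect of the ingenol mebutate reference.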

[5] = Induction of oxidative burst in polymorphonuclear leukocytes (unknown origin) isolated from buffy coat at 10 uM after 40 mins by fluorescence assay relative to ingenol mebutate; assay type: functional; summary of the method: as §2
[6] = Induction of necrosis in human HeLa cells after 30 mins by resazurin assay; assay type: cell-based; conditions: read-out: LC50
Summary of the method: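 HeLa cells exposed to increasing ester concentrations up to 400 µM for 30 min at 37 °C. Remaining metabolic activity then read with a resazurin-based dye. LC50 is the concentration causing 50% loss of metabolic activity.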

Keratinocyte [7] = experiment: Induction of TNFalpha release in human primary epidermal keratinocytes after 6 hrs relative to ingenol mebutate; assay type: functional; summary of the method: as §1
[8] = Chemical stability of the compound in aqueous buffer assessed as drug recovery after 16 hrs at pH 7.4 by HPLC analysis; assay type: physicochemical; conditions: read-out: Drug recovery
Summary of the method: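 DMSO stock diluted with pre-heated (37 °C) aqueous buffer pH 7.4 to at most 30% v/v organic content, then shaken. Held in the HPLC autosampler at 37 °C, first injected within 5 min, then injected repeatedly over 16 h. Recovery taken from the fall in compound peak area, UV detection normally at 270 nm.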

Keratinocyte [9] = experiment: Induction of IL-8 release in human primary epidermal keratinocytes after 6 hrs by HTRF assay; assay type: functional, cell-based
[10] = Dissociation constant, pKa of the compound; assay type: physicochemical
Keratinocyte [11] = experiment: Induction of TNFalpha release in human primary epidermal keratinocytes after 6 hrs in presence of PKC inhibitor bisindolylmaleimide 1; assay type: functional, cell-based
Keratinocyte [12] = experiment: Induction of IL-8 release in human primary epidermal keratinocytes after 6 hrs by HTRF assay in presence of PKC inhibitor bisindolylmaleimide 1; assay type: functional, cell-based
[13] = Induction of oxidative burst in polymorphonuclear leukocytes (unknown origin) isolated from buffy coat at 10 uM after 40 mins by fluorescence assay in presence of PKC inhibitor bisindolylmaleimide 1; assay type: functional, cell-based

Row | Compound | EC50 (Keratinocyte [1]) | Emax (Keratinocyte [2]) | EC50 [3] | EC50 [4] | Emax at 10 µM [5] | CC50 at 0.5 h [6] | Emax (Keratinocyte [7]) | remaining at 16 h [8] | EC50 (Keratinocyte [9]) | pKa [10] | Activity (Keratinocyte [11]) | Activity (Keratinocyte [12]) | Activity [13]
1 | CC1=C[C@]23C(=O)[C@@H](C=C(CO)[C@@H](O)[C@]2(O)[C@H]1OC(=O)C(C)=C(C)C)[C@H]1[C@@H](C[C@H]3C)C1(C)C | 8 nM | 102% | 5.3 nM | 5.9 nM | 106% | 174000 nM | 97% | 75% | 8.6 nM | – | – | – | –
2 | CC1=C[C@]23C(=O)[C@@H](C=C(CO)[C@@H](O)[C@]2(O)[C@H]1OC(=O)C1(C)CCCCC1)[C@H]1[C@@H](C[C@H]3C)C1(C)C | 13 nM | 52% | 2.9 nM | 7.6 nM | 127% | 61000 nM | 62% | 70% | 22 nM | – | – | – | –
3 | C/C=C(/C)C(=O)O | – | – | – | – | – | – | – | – | – | 4.3 | – | – | –
4 | C/C=C(/C)C(=O)O[C@H]1C(C)=C[C@]23C(=O)[C@@H](C=C(CO)[C@@H](O)[C@]12O)[C@H]1[C@@H](C[C@H]3C)C1(C)C [INGENOL MEBUTATE] | 11.2 nM | – | 4.1 nM | 8.7 nM | – | 230000 nM | – | 60% | 10.3 nM | – | inactive | inactive | inactive
5 | C/C=C(\C)C(=O)O[C@H]1C(C)=C[C@]23C(=O)[C@@H](C=C(CO)[C@@H](O)[C@]12O)[C@H]1[C@@H](C[C@H]3C)C1(C)C | – | 75% | – | 7.5 nM | 92% | 237000 nM | 81% | 45% | 112 nM | 5.02 | – | – | –
6 | C/C=C(/C(=O)O[C@H]1C(C)=C[C@]23C(=O)[C@@H](C=C(CO)[C@@H](O)[C@]12O)[C@H]1[C@@H](C[C@H]3C)C1(C)C)c1ccccc1 | 4.9 nM | 97% | 5.2 nM | 7.4 nM | 126% | 103000 nM | 110% | 72% | 3.8 nM | – | – | – | –
7 | CCCCCCCCCC(=O)O[C@H]1C(C)=C[C@]23C(=O)[C@@H](C=C(CO)[C@@H](O)[C@]12O)[C@H]1[C@@H](C[C@H]3C)C1(C)C | 11 nM | 94% | 5.3 nM | 10 nM | 137% | 117000 nM | 96% | – | 8 nM | – | – | – | –
8 | CO/N=C(\C(=O)O[C@H]1C(C)=C[C@]23C(=O)[C@@H](C=C(CO)[C@@H](O)[C@]12O)[C@H]1[C@@H](C[C@H]3C)C1(C)C)c1ccccc1 | 1600 nM | 54% | 10.6 nM | 49 nM | 120% | 92000 nM | 52% | 68% | 147 nM | – | – | – | –
9 | CCC(CC)C(=O)O[C@H]1C(C)=C[C@]23C(=O)[C@@H](C=C(CO)[C@@H](O)[C@]12O)[C@H]1[C@@H](C[C@H]3C)C1(C)C | 27 nM | 59% | 4.5 nM | 6.3 nM | 109% | 86000 nM | 62% | 60% | 43 nM | – | – | – | –
